# High-throughput results (PubChem)
# Shown is part of a subset that was picked to be rich in hits.
# 697 NFkB inh: inhibitors of the PMA/ionomycin-induced NF-kB reporter in 697 B cells | 697 B-cell NF-kB luciferase reporter, 16 h | inhibition, % at 4 µM | 330,000 tested, 0.33% active | AID 435022; in the data active = inhibition above about 35%
# Jurkat NFkB inh: lowers PMA/ionomycin-induced NF-kB signal in Jurkat cells; inhibition, % at 4 µM; 330,000 tested, 0.53% active; AID 435003; PMA/ionomycin-induced NF-kB luciferase reporter, luminescence; in the data active = inhibition above about 50%
# CHOP inhibitor: blocks CHOP induction under ER stress | CHO-K1 CHOP-promoter luciferase, tunicamycin-induced, 15-18 h | inhibition, % at 10 µM | 220,000 tested, 3.8% active;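 active = compounds that reduced the stress-induced luciferase reporter signal by more than about 70% of percent inhibition, limit read from the data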;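 note: 0% = tunicamycin plus vehicle and 100% = wells without tunicamycin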
# UPR XBP1 act: activators of adaptive arm of unfolded protein response (XBP1); CHO-XBP1 luciferase reporter, IRE1-XBP1 UPR activation, luminescence; percent of tunicamycin response, DMSO as zero; activation, % at 20 µM; 330,000 tested, 0.33% active; AID 463104;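 active = versus positive control, 20 µM dose yields 30% or more activation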;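 note: 100% = tunicamycin at 10 µg/mL and 0% = DMSO only wells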
#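 Material: CHO cell line with stable XBP1 luciferase reporter; schedule: 16-18 h cell attachment at 37 °C, then 6 h compound exposure; signal: glow luminescence from Steady-Glo reagent; medium: serum-containing F12 medium, 10% FBS; benchmarks: tunicamycin 10 µg/mL and vehicle-only wells; read-out: percent activation relative to tunicamycin reference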
# UPR CHOP act: activators of apoptotic arm of unfolded protein response (CHOP) | CHO-CHOP luciferase reporter, UPR activation, luminescence; percent of tunicamycin response over DMSO baseline | 330,000 tested, 0.34% active | activation, % at 10 µM;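 active = at 10 µM dose, activation of 40% or more, normalized to positive control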;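 note: 100% = tunicamycin at 10 µg/mL and 0% = DMSO alone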
#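 System: CHO-CHOP luciferase reporter cell line; amount: 500 cells/well; buffer or medium: F12 medium containing 10% fetal bovine serum; incubation: 6 h compound exposure at 37 °C after overnight seeding; measured by: luciferase luminescence after 10 min with Steady-Glo reagent; evaluation: % reporter activation, DMSO baseline versus tunicamycin full activation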
# CHOP confirm: confirmation of CHOP induction inhibitors. shares compounds with CHOP inhibitor. inhibition, % at 10 µM. 2,100 tested, 45% active. CHO-CHOP promoter luciferase reporter, tunicamycin-induced, luminescence. AID 504437;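 active = mean of three repeat readings of reporter signal inhibition above a set limit, cut at about 70% in these data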;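 note: 0% = tunicamycin plus vehicle and 100% = wells lacking tunicamycin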
# An asterisk follows results filed as active; / = no result shown.
SMILES,697 NFkB inh,Jurkat NFkB inh,CHOP inhibitor,UPR XBP1 act,UPR CHOP act,CHOP confirm
O=C(OCn1ncc(Cl)c(Cl)c1=O)c1ccc(F)cc1,-31,32,107*,-5,-11,123*
N#Cc1ccccc1OCC(=O)NNC(=O)CNC(=O)c1ccc(Br)o1,11,2,/,-1,0,/
COC(=O)Nc1nnc(-c2ccco2)s1,-10,-36,0,2,0,/
O=C(Nc1cccc(-c2nc3ccccc3[nH]2)c1)c1cccc(NC(=O)c2ccco2)c1,12,-28,107*,-2,8,-20
COC(=O)c1c(NC(=O)Nc2ccc(Cl)cc2)sc(C)c1C,-7,-2,100*,3,0,99*
O=S1(=O)c2ccccc2N=NN1Cc1ccc(Cl)cc1,-6,-3,109*,-2,-1,16
Cc1cccc(/C=N/Nc2ccc3ccccc3n2)c1,-214,-146,97*,-13,-8,99*
CC(C)(C)c1ccc(NC(=O)C(=O)C2C(=O)Nc3ccccc32)cc1 (configuration not stated),5,-1,101*,4,3,48
O=C1C(Cl)=C(N2CCCCC2)C(=O)C(Cl)=C1c1cnc(N2CCCCC2)s1,-41,-25,/,0,128*,95*
CC(=O)Nc1ccc(N/C=C/C(=O)C(C)(C)C)cc1,7,6,21,3,3,/
CC(OC(=O)c1oc2ccccc2c1CSC1CCCCC1)C(=O)NC(N)=O (configuration not stated),-6,-5,101*,2,5,36
COc1ccc2nc(Nc3nc(CSc4nc5ccccc5[nH]4)cc(=O)[nH]3)nc(C)c2c1,18,49,102*,2,-1,103*
CC1CCN(c2nc3ccc(C(=O)NCCCN4CCCCC4)cc3s2)CC1,-80,-45,/,3,0,/
O=C(Cc1cccc2ccccc12)NC(NC(=S)Nc1ccccc1Cl)C(Cl)(Cl)Cl (configuration not stated),16,-3,104*,0,0,-14
CC(NC(=O)C12CC3CC(CC(O)(C3)C1)C2)c1ccc(Cl)cc1Cl (configuration not stated),9,21,/,-3,2,/
NC(=O)CC(NC(=O)Cc1ccc(Br)cc1)c1ccc(NC2CCCCCC2)c([N+](=O)[O-])c1 (configuration not stated),8,18,49,-2,0,/
COc1ccc(/C=N/N(Cc2ccccc2)c2ccccc2)cc1O,-11,-4,104*,2,3,12
COc1ccc2[nH]c(=O)c(CN(C3CCCCC3)C(c3nnnn3Cc3ccco3)C(C)C)cc2c1 (configuration not stated),-9,-10,102*,-2,-7,52
COc1cc([C@@H]2c3cc4c(cc3[C@@H](O)[C@@H](CO)[C@@H]2CO)OCO4)cc(OC)c1O[Si](C)(C)C(C)(C)C,-3,16,100*,7,0,117*
COc1cc(/C=C/C(=O)OCC(=O)N2CCCC2)ccc1OCC#N,21,3,/,-1,1,/
OC1(c2ccc(Br)cc2)CCNCC1,2,5,101*,1,0,25
Cc1ccc(-c2nc(CSCC(=O)N3CCOCC3)c(C)o2)cc1,-10,-6,8,0,1,/
CC(=O)c1ccc(S(=O)(=O)N(CC(=O)NC2CC2)Cc2ccc(F)cc2)cc1,-2,-2,/,0,7,/
COCc1ccc(CN2CCCC(C(=O)Nc3ccc(-c4cccc(OC)c4)cc3)C2)o1 (configuration not stated),-33,-5,/,0,3,/
CCN1CCN(Cc2ccc(NC(=O)c3cc(NC(=O)c4cncc(-c5ccc(C#N)cc5)c4)cc(OC)c3)cc2C(F)(F)F)CC1,22,-7,107*,-9,3,60
SMILES,697 NFkB inh,Jurkat NFkB inh,CHOP inhibitor,UPR XBP1 act,UPR CHOP act,CHOP confirm
COc1cccc(C2/C(=C(/O)c3ccc4c(c3)OCO4)C(=O)C(=O)N2CCN2CCOCC2)c1 (configuration not stated),-23,0,/,-2,0,/
O=C(CSc1nnnn1C1CCCCC1)Nc1ccccc1F,12,8,-13,5,-1,/
COc1ccc(/C=C2\C(=O)NC(=S)N2C(=O)c2ccc(F)cc2)cc1,/,/,97*,/,/,26
COc1ccc(S(=O)(=O)NCc2ccccn2)cc1NC(=O)c1ccc(Cl)cc1,-39,25,/,-1,1,/
COc1ccc(-c2cn3ccccc3n2)cc1,-133,-122,19,-4,-3,/
C/C(=N\NC(=O)COc1ccc(C(C)(C)C)cc1)c1ccc(N2CCOCC2)cc1,11,-1,101*,8,0,92*
CCOC(=O)C(=Cc1c[nH]c2ccc(S(=O)(=O)N(C)C)cc12)C(=O)OCC,-59,-12,-122,-3,10,/
COc1cc(C(=O)NC(=S)Nc2cccc(-c3cc4ccccc4oc3=O)c2)cc(OC)c1OC,-13,11,25,-4,-2,/
CS(=O)(=O)c1ccc(S(=O)CC(=O)OCc2ccccc2)c([N+](=O)[O-])c1 (configuration not stated),/,/,107*,/,/,128*
COc1ccc(S(=O)(=O)N2CCOC2CNC(=O)C(=O)NCc2ccc(F)cc2)cc1OC (configuration not stated),-15,11,/,0,0,/
CCOCCCNC(=O)/C(C#N)=C/c1ccc([N+](=O)[O-])o1,-3,1,107*,-7,-6,37
CCOC(=O)c1ccc(N=Cc2nc(-c3ccccc3)oc2OC(C)=O)cc1,6,-8,106*,5,1,-19
O=C1/C(=C/c2ccncc2)CCC/C1=C\c1ccncc1,/,/,98*,/,/,78*
COc1cccc(-c2nnc(SCC(=O)Nc3cc(C)on3)o2)c1,-32,-33,-20,3,0,/
Cc1nc([N+](=O)[O-])cn1CC(=O)c1ccc(Cl)cc1,5,-4,/,-5,4,/
Cc1ccc2nc3c(cc2c1)c(NC(=O)c1ccccn1)nn3CC(C)C,-18,-11,41,0,0,/
NC(=O)c1ccccc1NC(=O)/C=C/c1ccccc1,-130,-87,-23,3,8,/
Cc1nn(Cc2ccc(Cl)cc2Cl)c(C)c1NC(=O)Cn1nc([N+](=O)[O-])c(Cl)c1C,4,5,100*,11,1,33
COC(=O)c1ccc(C(=O)OC)c(=O)[nH]1,13,-8,0,0,0,/
Cc1ccc(O)c(-c2cc(-c3ccccc3F)[nH]n2)c1,-64,-47,104*,6,2,8
CC(C)NC(=O)NC(=O)CSc1nnc(COc2ccccc2F)n1C(C)C1CC2CCC1C2 (configuration not stated),-23,-10,106*,10,6,38
Cc1cc(C)c(S(=O)(=O)NCCc2ccncc2)c(C)c1,9,-18,/,0,0,/
O=[N+]([O-])c1ccc2ccn(C3OCC(O)C(O)C3O)c2c1 (configuration not stated),18,-4,8,2,-1,/
